Drawing on ChEMBL document CHEMBL1151173, “Sesquiterpene lactones from Montanoa hibiscifolia that inhibit the transcription factor NF-kappa B” (J Nat Prod, 2004), this text covers Lowest concentration giving complete inhibition of NF-kappaB DNA binding and Activity for five compounds.

One data set deals with Jurkat. In words: Inhibition of NF-kappaB binding to DNA in TNF-alpha-stimulated human Jurkat T cells pretreated for 1 hr before TNFalpha stimulation. The data set is classed as cell-based. The gist of the method: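 Jurkat T cells (RPMI 1640, 10% FCS, penicillin/streptomycin) were pretreated 1 h with compound at various concentrations, then stimulated 1 h with 200 U/mL TNF-α. High-salt detergent total extracts (10-20 µg protein) were incubated 25 min at room temperature with poly(dI-dC), BSA and a 33P-labeled NF-κB oligonucleotide. The EMSA value is the lowest concentration giving complete inhibition of DNA binding. Run in duplicate.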

Data set [1] relates to RAW264.7. In words: Cytotoxicity against mouse RAW264.7 cells by trypan blue exclusion method. The data set is classed as cell-based.
Data set [2] deals with RAW264.7. In words: Inhibition of NF-kappaB binding to DNA in LPS-stimulated mouse RAW264.7 cells pretreated for 1 hr before LPS stimulation.

As to `C=C1C(=O)O[C@H]2/C=C(\C)CC/C=C(/C)[C@@H](OC(=O)/C(C)=C/C)[C@H](O)[C@@H]12`, the Lowest concentration giving complete inhibition of NF-kappaB DNA binding in the data set on Jurkat is 100 µM. Moreover, the Activity entry in the data set on RAW264.7 [1] is “Non-toxic”; in the data set with RAW264.7 [2], 20 µM.

Consider `C=C1C(=O)O[C@H]2/C=C(\C)CC/C=C(/C)C(=O)[C@H](OC(=O)[C@@]3(C)O[C@H]3C)[C@@H]12`, for which, in the data set on Jurkat, the Lowest concentration giving complete inhibition of NF-kappaB DNA binding is 50 µM. The Activity entry was “Non-toxic” in the data set on RAW264.7 [1] and 20 µM with RAW264.7 [2].

For `C=C1CCC=C(C)[C@@]2(O)[C@H](OC(=O)[C@]3(C)O[C@@H]3C)[C@@H]3[C@@H](OC(=O)[C@@H]3C)[C@H]12`, in the data set on Jurkat, the Lowest concentration giving complete inhibition of NF-kappaB DNA binding came out at 200 µM.

Take `C=C1C(=O)O[C@@H]2[C@H]1[C@@H](OC(=O)[C@]1(C)O[C@@H]1C)C(=O)[C@@]1(C)C=CC[C@@](C)(O)[C@@H]21`: the Lowest concentration giving complete inhibition of NF-kappaB DNA binding in the data set with Jurkat is 10 µM. Moreover, the Activity entry with RAW264.7 [1] is “Non-toxic”; in the data set with RAW264.7 [2] it was 10 µM.

As to `C=C1C(=O)O[C@@H]2C3O[C@]3(C)CC/C=C(\C)CC[C@@H]12` (stereo partly specified), in the data set on Jurkat, the Lowest concentration giving complete inhibition of NF-kappaB DNA binding amounted to 20 µM.
